The record followed here is ChEMBL document CHEMBL3259808, “Optimization of antitrypanosomatid agents: identification of nonmutagenic drug candidates with in vivo activity” (J Med Chem, 2014).

Some results are limits rather than exact numbers.

Data set [1] relates to Trypanosoma cruzi. Nature of the data set: Antitrypanosomal activity against Trypanosoma cruzi Tulahuen 2 epimastigotes assessed as growth inhibition after 5 days. In kind it is functional, organism-based. To be noted: Trypanosoma cruzi, Tulahuen 2, 120 h. In a few lines:
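Epimastigotes were grown axenically at 28 °C in BHI-tryptose with 5% FBS and seeded from a 5–7 day culture at 1 × 10⁶ cells/mL. Drug from a DMSO stock was added (final DMSO ≤0.4%; the control contained 0.4% DMSO). Duplicates were run. A600 was read at day 5, and % inhibition was calculated relative to day-0 and control readings. IC50 = concentration that halves the absorbance ratio.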

Data set [2] in a line: Selectivity index, ratio of IC50 for African green monkey Vero cells to IC50 for Trypanosoma cruzi Sylvio X-10 amastigotes. It counts as toxicity, cell-based. To be noted: read-out: Ratio IC50. In a few lines: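 VERO cytotoxicity: cells exposed 48 h at 37 °C, 5% CO2 to serial dilutions from a maximum of 2000 μM (DMSO stocks; DMSO <0.1% control); growth inhibition read by MTT at 570 nm. Amastigote IC50: Sylvio X-10-infected VERO cells, five doses, infected cells counted among 300 (Giemsa), quadruplicate, three experiments, sigmoidal fit. SI = IC50 VERO / IC50 amastigote.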

Data set [3] has as its system Trypanosoma cruzi. Put plainly: Antitrypanosomal activity against Trypanosoma cruzi CL Brener infected in BALB/c mouse assessed as peak of maximum parasitemia at 192 umol/kg/day, po for 14 days administered in saline and tween 80 measured up to 60 days relative to control. In kind it is functional. The method, boiled down:
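Male BALB/c mice (30 days old, 25–30 g, SPF) were infected i.p. with 10³ blood trypomastigotes, n = 8/group. Daily oral gavage in saline/Tween 80 (4:1) ran for 14 days from day 6 post-infection; controls received vehicle only. Parasitemia was counted weekly in tail-vein blood by hemocytometer for 60 days, and survival was recorded.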

The subject of data set [4] is Trypanosoma cruzi. Put plainly: Antitrypanosomal activity against Trypanosoma cruzi CL Brener infected in BALB/c mouse assessed as mouse survival at 192 umol/kg/day, po for 14 days administered in saline and tween 80 measured up to 60 days relative to control. It counts as functional.
Data set [5] has as its system Trypanosoma cruzi. Nature of the data set: Antitrypanosomal activity against Trypanosoma cruzi Sylvio X-10 amastigotes infected in African green monkey Vero cells assessed as eradication of amastigotes after 72 hrs by Giemsa staining-based assay. To be noted: Trypanosoma cruzi, Sylvio X-10, Vero, 72 h.
Data set [6] concerns Trypanosoma cruzi. Put plainly: Antitrypanosomal activity against Trypanosoma cruzi Sylvio X-10 amastigotes infected in African green monkey Vero cells assessed as eradication of amastigotes after 5 days by Giemsa staining-based assay. It counts as functional, organism-based. To be noted: Sylvio X-10, Vero, 120 h. The method, boiled down:
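VERO cells in RPMI 1640 with 10% hiFCS were allowed to adhere for 24 h at 37 °C in 5% CO₂, then infected with tissue-derived trypomastigotes at 10:1. Free parasites were washed off after 24 h, and cultures were treated at five compound doses (text gives 72 h / 5 days). Cultures were methanol-fixed and Giemsa-stained, and infected cells were counted among 300. Quadruplicates were run in three independent experiments. IC50/IC90 were obtained by sigmoidal regression.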

The subject of data set [7] is Salmonella typhimurium. Nature of the data set: Mutagenic activity in Salmonella typhimurium TA1535 at 6 to 500 ug/plate by Ames test in presence of mouse liver S9 fraction. It counts as toxicity, organism-based. Conditions: salmonella enterica subsp. enterica serovar typhimurium. The method, boiled down:
(§1)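 Plate-incorporation Ames test on minimal glucose agar with 500 μL Aroclor-treated mouse liver S9 added. DMSO solutions were tested at five consecutive 3-fold dilutions from the highest non-toxic dose, in triplicate, with a DMSO negative control. Revertants were counted manually; a compound was scored mutagenic when revertants were at least twice the negative control for two or more consecutive doses.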

Data set [8] in a line: Stability of the compound in aqueous solution assessed as compound remaining at 1 mM at 37 degC after 1 hr by TLC analysis in presence of rat liver cytosolic fraction. To be noted: cytosol, 1000 µM. In kind it is ADME. In a few lines:
(§2)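 Rat liver cytosolic (100 000g supernatant) and microsomal (100 000g pellet, washed and resuspended in Tris·HCl) fractions, fresh or stored at −80 °C; protein measured by BCA. Compound incubated with the fraction 1 h at 37 °C and analysed by TLC of extracts.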

Data set [9] is described as follows: Stability of the compound in aqueous solution assessed as compound remaining at 1 mM at 37 degC after 1 hr by TLC analysis in presence of rat liver microsomal fraction. To be noted: microsomes, 1000 µM. The method, boiled down: as §2
Data set [10] concerns Trypanosoma cruzi. Put plainly: Antitrypanosomal activity against Trypanosoma cruzi CL Brener infected in BALB/c mouse assessed as mouse survival at 107 umol/kg/day, po administered in cholesterol/surfactant/phosphate buffer in 19 day schedule including 5 days of dosing 2 days of resting and final 4 days of dosing measured up to 60 days relative to control. In kind it is functional. In a few lines: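 Oral gavage of infected male BALB/c mice at 50 mg/kg/day in cholesterol/surfactant/phosphate buffer pH 7.4 microemulsion, from day 6 postinfection. Schedule: 5 days dosing, 2 rest, 5 dosing, 2 rest, 4 dosing. n = 6/group, with vehicle controls. Parasitemia was read weekly in tail-vein blood for 60 days and mortality recorded.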

Data set [11] deals with Salmonella typhimurium. Nature of the data set: Mutagenic activity in Salmonella typhimurium TA102 at 6 to 500 ug/plate by Ames test in presence of mouse liver S9 fraction. In kind it is toxicity, organism-based. To be noted: salmonella enterica subsp. enterica serovar typhimurium. The method, boiled down: as §1
A further data set relates to Mus musculus. Put plainly: Toxicity in BALB/c mouse assessed as mortality at 100 mg/kg/day, po for 14 days. In kind it is organism-based. Also on record: route oral. To be noted: in vivo, 336 h. In a few lines: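 Uninfected female BALB/c mice (n = 2/group) received intragastric gavage daily for 14 days in saline/Tween 80 (4:1). They were weighed and monitored daily, then sacrificed for macroscopic necropsy of organs.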

Data set [12] concerns Trypanosoma cruzi. Nature of the data set: Antitrypanosomal activity against Trypanosoma cruzi CL Brener infected in BALB/c mouse assessed as peak of maximum parasitemia at 107 umol/kg/day, po administered in cholesterol/surfactant/phosphate buffer in 19 day schedule including 5 days of dosing 2 days of resting and final 4 days of dosing measured up to 60 days relative to control. It counts as functional. The method, boiled down: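 Male BALB/c mice (n = 6/group) were infected i.p. with 10³ blood trypomastigotes. From day 6 they were dosed orally in microemulsion vehicle on a schedule of 5 days on, 2 off, 5 on, 2 off, 4 on. Controls received vehicle. Parasitemia was counted weekly in tail-vein blood for 60 days, and mortality was recorded.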

For data set [13], the system named is Salmonella typhimurium. Put plainly: Mutagenic activity in Salmonella typhimurium TA1535 at 6 to 500 ug/plate by Ames test. Conditions: salmonella enterica subsp. enterica serovar typhimurium. It counts as toxicity, organism-based. The method, boiled down:
(§3)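 Direct plate incubation on minimal glucose agar (Vogel-Bonner E). Compound toxicity to the bacteria was checked first. DMSO solutions were tested at five consecutive 3-fold dilutions, starting from the highest non-toxic dose, in triplicate, without metabolic activation. DMSO served as negative control. Revertants were counted manually; mutagenic = revertants at least double the negative control at two or more consecutive doses.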

Data set [14] in a line: Selectivity index, ratio of IC50 for mouse J774.1 cells to IC50 for Trypanosoma cruzi Sylvio X-10 amastigotes. In kind it is toxicity. To be noted: read-out: Ratio IC50. The method, boiled down:
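J774.1 macrophages grown in DMEM with 10% heat-inactivated FCS and allowed to attach 48 h, then exposed 48 h at 37 °C to 12.5–400.0 μM. Triplicates. MTT 0.1 mg/mL for 3 h, read at 560 nm; IC50 by linear regression against the solvent control. SI = IC50 J774.1 / parasite IC50 (Sylvio X-10 amastigotes or Tulahuen 2 epimastigotes, the latter measured by A600 growth inhibition at day 5).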

Data set [15] can be described thus: Stability of the compound in aqueous solution assessed as compound remaining at 1 mM at pH 6 after 1 hr by TLC analysis. It counts as physicochemical. Conditions: aqueous solution, pH 6; read-out: Stability. The method, boiled down:
(§4)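 DMSO stocks diluted to final 1 mM in KCl·HCl pH 1.0, citrate pH 6.0, Tris·HCl pH 7.4 or borax·HCl pH 9.0 buffer. Incubated 1 h at 37 °C, then ethyl acetate extracts checked by TLC for decomposition products.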

Data set [16] in a line: Stability of the compound in eumulgin HRE 40, sodium oleate, soya phosphatidylcholine, cholesterol, and phosphate buffer at pH 7.4 at 4 degC. It counts as physicochemical. In a few lines:
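Storage stability of the compound in vehicle V2, a microemulsion of surfactant (Eumulgin HRE 40/sodium oleate/soya phosphatidylcholine, 10%), cholesterol oil phase (10%) and pH 7.4 phosphate buffer (80%), followed over 1 week at 4 °C.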

Data set [17] deals with Salmonella typhimurium. Put plainly: Mutagenic activity in Salmonella typhimurium TA102 at 6 to 500 ug/plate by Ames test. In kind it is toxicity, organism-based. To be noted: salmonella enterica subsp. enterica serovar typhimurium. In a few lines:
as §3

A short description of data set [18]: Stability of the compound in aqueous solution assessed as compound remaining at 1 mM at pH 7.4 after 1 hr by TLC analysis. In kind it is physicochemical. To be noted: aqueous solution, pH 7.4; read-out: Stability. The method, boiled down:
as §4

In data set [19] the test system is Salmonella typhimurium. Put plainly: Mutagenic activity in Salmonella typhimurium TA1537 at 6 to 500 ug/plate by Ames test. In kind it is toxicity, organism-based. Conditions: salmonella enterica subsp. enterica serovar typhimurium. The method, boiled down:
as §3

Data set [20] is described as follows: Stability of the compound in aqueous solution assessed as compound remaining at 1 mM at pH 9 after 1 hr by TLC analysis. In kind it is physicochemical. To be noted: aqueous solution, pH 9; read-out: Stability. In a few lines: as §4
For data set [21], the system named is Salmonella typhimurium. Nature of the data set: Mutagenic activity in Salmonella typhimurium TA100 at 6 to 500 ug/plate by Ames test in presence of mouse liver S9 fraction. In kind it is toxicity, organism-based. To be noted: salmonella enterica subsp. enterica serovar typhimurium. In a few lines: as §1
Data set [22] relates to Salmonella typhimurium. Nature of the data set: Mutagenic activity in Salmonella typhimurium TA98 at 6 to 500 ug/plate by Ames test. In kind it is toxicity, organism-based. Conditions: salmonella enterica subsp. enterica serovar typhimurium. In a few lines:
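Ames plate-incorporation assay with S. typhimurium TA98 in Vogel-Bonner E minimal glucose agar. Toxicity toward the bacteria was checked first. DMSO solutions were run in triplicate at five consecutive third-dilutions, starting at the highest non-toxic dose. Positive controls were 4-nitro-o-phenylenediamine (20.0 μg/plate) and 2-aminofluorene (10.0 μg/plate); DMSO was the negative control. Revertants were counted manually. A compound was called mutagenic when revertants were at least twice the negative control at two or more consecutive doses.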

Data set [23] concerns Salmonella typhimurium. Put plainly: Mutagenic activity in Salmonella typhimurium TA100 at 6 to 500 ug/plate by Ames test. In kind it is toxicity, organism-based. Conditions: salmonella enterica subsp. enterica serovar typhimurium. In a few lines: as §3
The subject of data set [24] is Salmonella typhimurium. Nature of the data set: Mutagenic activity in Salmonella typhimurium TA1537 at 6 to 500 ug/plate by Ames test in presence of mouse liver S9 fraction. In kind it is toxicity, organism-based. To be noted: salmonella enterica subsp. enterica serovar typhimurium. In a few lines: as §1

With `O=C(Cn1ccnc1[N+](=O)[O-])NCc1ccccc1` [BENZNIDAZOLE], the 50% inhibitory concentration (IC50) in the data set with Trypanosoma cruzi [1] came out at 7 µM; in the data set with Trypanosoma cruzi [5], 3.3 µM. The selectivity ratio in data set [2] came to 300. Besides, the Time in the data set on Trypanosoma cruzi [3] amounted to 42 days. For the same compound, the survival at 192 µmol/kg in the data set on Trypanosoma cruzi [4] came out at 100%.

As for `Br.C=CCn1c(-c2ccc3ccccc3c2)cs\c1=N/N=C/C=C/c1ccco1`, the figures for the IC50 with Trypanosoma cruzi [6] and with Trypanosoma cruzi [1] were less than 0.21 µM and 2.4 µM, respectively. Besides, the Activity entry in the data set on Salmonella typhimurium [7], in the data set on Salmonella typhimurium [11], in the data set with Mus musculus, in the data set on Salmonella typhimurium [13], in the data set on Salmonella typhimurium [17] and in the data set on Salmonella typhimurium [19] was “Non-toxic” in each case. The Activity entry with Salmonella typhimurium [21], in the data set on Salmonella typhimurium [22], in the data set on Salmonella typhimurium [23] and in the data set on Salmonella typhimurium [24] was “Non-toxic” throughout. The Stability entry in [8], in data set [9] and in data set [16] was “Stable” throughout. In addition, the survival at 107 µmol/kg in the data set with Trypanosoma cruzi [10] was 100%. Moreover, the selectivity ratio is greater than 1000 in data set [2] and greater than 120 in [14]. For the same compound, the Time in the data set on Trypanosoma cruzi [12] came to 42 days. In addition, the remaining at 1 h, 1000 µM in [15], in data set [18] and in data set [20] was greater than 95% in each case.
